Measured values reported in ChEMBL document CHEMBL4706624, “Synthesis and evaluation of new quinazoline-benzimidazole hybrids as potent anti-microbial agents against multidrug resistant Staphylococcus aureus and Mycobacterium tuberculosis” (Eur J Med Chem, 2021).
Converted amounts (≈) assume the structure as drawn.

Key:
[1] = tested on: Mycobacteroides abscessus; experiment: Antimycobacterial activity against Mycobacterium abscessus ATCC 19977 by broth microdilution method; format: functional
Procedure, shortened: (§1)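 Broth microdilution MIC in Middlebrook 7H9 with 10% ADC-Tween-80 (BSA, dextrose, 0.2% glycerol, 0.05% Tween-80). Inoculum ~10⁶ cfu/mL set by OD600. Compounds were twofold serially diluted, 0.0064–0.00005 g/100 mL (DMSO stocks). Presto blue resazurin dye was used as read-out. MIC = lowest concentration inhibiting visible growth. Triplicate runs, each in duplicate.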

[2] = tested on: Mycobacteroides chelonae; experiment: Antimycobacterial activity against Mycobacterium chelonae ATCC 35752 by broth microdilution method; format: functional; procedure, shortened: as §1
[3] = tested on: Klebsiella pneumoniae; experiment: Antibacterial activity against Klebsiella pneumoniae BAA-1705 measured after 16 to 18 hrs; format: functional; details: ATCC BAA-1705, time 16-18 hrs
Procedure, shortened: (§2)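 Broth microdilution MIC. Strains grown on MHA; a single colony was grown overnight in CA-MHB at 37 °C with shaking for 18–24 h. Cultures were diluted by OD600 to ~10⁶ cfu/mL and exposed to compound at […]. Plates were incubated at 37 °C for 16-18 h. MIC = lowest concentration with no visible growth. Levofloxacin was the reference. Three independent runs, each in duplicate.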

[4] = tested on: Escherichia coli; experiment: Antibacterial activity against Escherichia coli ATCC 25922 measured after 16 to 18 hrs; format: functional; details: time 16-18 hrs; procedure, shortened: as §2
[5] = tested on: Mycobacterium tuberculosis; experiment: Antitubercular activity against Mycobacterium tuberculosis H37Rv ATCC 27294 measured after 7 days by broth microdilution method; format: functional; details: H37Rv ATCC 27294, 168 h, time 7 day
Procedure, shortened: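 H37Rv in Middlebrook 7H9 with 10% ADC, 0.2% glycerol, 0.05% Tween-80. Inoculum ~10⁶ cfu/mL set by OD600. Twofold serial dilutions, 0.0064–0.00005 g/100 mL. Incubated at 37 °C for 7 days, then Presto blue resazurin read-out. MIC = lowest concentration inhibiting visible growth. Triplicate runs, each in duplicate.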

[6] = tested on: Mycolicibacterium fortuitum; experiment: Antimycobacterial activity against Mycobacterium fortuitum ATCC 6841 by broth microdilution method; format: functional; procedure, shortened: as §1
[7] = tested on: Acinetobacter baumannii; experiment: Antibacterial activity against Acinetobacter baumannii BAA1605 measured after 16 to 18 hrs; format: functional; details: time 16-18 hrs; procedure, shortened: as §2
[8] = tested on: Staphylococcus aureus; experiment: Antibacterial activity against Staphylococcus aureus ATCC 29213 measured after 16 to 18 hrs; format: functional; details: time 16-18 hrs; procedure, shortened: as §2
[9] = tested on: Pseudomonas aeruginosa; experiment: Antibacterial activity against Pseudomonas aeruginosa ATCC 27853 measured after 16 to 18 hrs; format: functional; details: time 16-18 hrs; procedure, shortened: as §2
[10] = tested on: Staphylococcus aureus; experiment: Antibacterial activity against methicillin-sensitive Staphylococcus aureus ATCC 29213 measured after 16 to 18 hrs; format: functional; details: time 16-18 hrs; procedure, shortened: as §2
[11] = tested on: Staphylococcus aureus; experiment: Antibacterial activity against methicillin-resistant Staphylococcus aureus NR10198 measured after 16 to 18 hrs; format: functional; details: time 16-18 hrs; procedure, shortened: as §2
[12] = tested on: Staphylococcus aureus; experiment: Antibacterial activity against methicillin-resistant Staphylococcus aureus NR100 measured after 16 to 18 hrs; format: functional; details: time 16-18 hrs; procedure, shortened: as §2
[13] = tested on: Staphylococcus aureus; experiment: Antibacterial activity against methicillin-resistant Staphylococcus aureus NR119 measured after 16 to 18 hrs; format: functional; details: time 16-18 hrs; procedure, shortened: as §2
[14] = tested on: Staphylococcus aureus; experiment: Antibacterial activity against methicillin-resistant Staphylococcus aureus NR10129 measured after 16 to 18 hrs; format: functional; details: time 16-18 hrs; procedure, shortened: as §2
[15] = tested on: Staphylococcus aureus; experiment: Antibacterial activity against methicillin-resistant Staphylococcus aureus NR10186 measured after 16 to 18 hrs; format: functional; details: time 16-18 hrs; procedure, shortened: as §2
[16] = tested on: Staphylococcus aureus; experiment: Antibacterial activity against methicillin-resistant Staphylococcus aureus NR10193 measured after 16 to 18 hrs; format: functional; details: time 16-18 hrs; procedure, shortened: as §2
[17] = tested on: Staphylococcus aureus; experiment: Antibacterial activity against vancomycin-resistant Staphylococcus aureus VRS1 measured after 16 to 18 hrs; format: functional; details: time 16-18 hrs; procedure, shortened: as §2
[18] = tested on: Staphylococcus aureus; experiment: Antibacterial activity against methicillin-resistant Staphylococcus aureus NR10191 measured after 16 to 18 hrs; format: functional; details: time 16-18 hrs; procedure, shortened: as §2
[19] = tested on: Staphylococcus aureus; experiment: Antibacterial activity against vancomycin-resistant Staphylococcus aureus VRS4 measured after 16 to 18 hrs; format: functional; details: time 16-18 hrs; procedure, shortened: as §2
[20] = tested on: Staphylococcus aureus; experiment: Antibacterial activity against vancomycin-resistant Staphylococcus aureus VRS12 measured after 16 to 18 hrs; format: functional; details: time 16-18 hrs; procedure, shortened: as §2
[21] = tested on: Staphylococcus aureus; experiment: Antibacterial activity against methicillin-resistant Staphylococcus aureus NR10194 measured after 16 to 18 hrs; format: functional; details: time 16-18 hrs; procedure, shortened: as §2
[22] = tested on: Staphylococcus aureus; experiment: Antibacterial activity against methicillin-resistant Staphylococcus aureus NR10192 measured after 16 to 18 hrs; format: functional; details: time 16-18 hrs; procedure, shortened: as §2
[23] = Selectivity index, ratio of CC50 for cytotoxicity against African green monkey Vero cells to MIC for antibacterial activity against Staphylococcus aureus ATCC 29213; format: toxicity, cell-based; details: read-out: Selectivity Index
Procedure, shortened: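 SI = Vero CC50 (MTT, 72 h) divided by MIC against S. aureus ATCC 29213 (CA-MHB broth microdilution, 16-18 h, 37 °C).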

[24] = Cytotoxicity against African green monkey Vero cells assessed as reduction in cell viability measured after 72 hrs by MTT assay; format: cell-based; details: chlorocebus sabaeus
Procedure, shortened: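 Vero cells (ATCC CCL-81), ~10³ cells/well, held 24 h at 37 °C in 5% CO₂. Compound at 100–5 mg/L for 72 h. MTT was added for 4 h, formazan dissolved in DMSO, OD read at 540 nm. CC50 = concentration giving 50% viability reduction. Doxorubicin was the positive control. Triplicate.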

Row | SMILES | MIC [1] [µg/mL] | MIC [2] [µg/mL] | MIC [3] [µg/mL] | MIC [4] [µg/mL] | MIC [5] [µg/mL] | MIC [6] [µg/mL] | MIC [7] [µg/mL] | MIC [8] [µg/mL] | MIC [9] [µg/mL] | further results
1 | FC(F)(F)c1nc2ccc(Nc3nc(-c4cccs4)nc4ccccc34)cc2[nH]1 | > 64 | > 64 | > 64 | > 64 | 64 (≈ 156 µM) | > 64 | > 64 | 64 (≈ 156 µM) | > 64 | 
2 | CO[C@H]1/C=C/O[C@@]2(C)Oc3c(C)c(O)c4c(O)c(c(/C=N/N5CCN(C)CC5)c(O)c4c3C2=O)NC(=O)/C(C)=C\C=C\[C@H](C)[C@H](O)[C@@H](C)[C@@H](O)[C@@H](C)[C@H](OC(C)=O)[C@@H]1C [RIFAMPIN] |  |  |  |  | 0.06 (≈ 0.0729 µM) |  |  |  |  | 
3 | COc1cccc(OC)c1C(=O)N[C@@H]1C(=O)N2[C@@H]1SC(C)(C)[C@@H]2C(=O)O [METHICILLIN] |  |  |  |  |  |  |  |  |  | MIC [10]: 1 µg/mL (≈ 2.63 µM); MIC [11]: > 64 µg/mL; MIC [12]: > 64 µg/mL; MIC [13]: > 64 µg/mL; MIC [14]: > 64 µg/mL; MIC [15]: > 64 µg/mL; MIC [16]: > 64 µg/mL; MIC [17]: > 64 µg/mL; MIC [18]: > 64 µg/mL; MIC [19]: > 64 µg/mL; MIC [20]: > 64 µg/mL; MIC [21]: 32 µg/mL (≈ 84.1 µM); MIC [22]: > 64 µg/mL
4 | O=C(Nc1ccc2nc(C(F)(F)F)[nH]c2c1)c1ccc(Nc2nc(-c3ccccc3)nc3ccccc23)cc1 | > 64 | > 64 | > 64 | > 64 | 64 (≈ 122 µM) | > 64 | > 64 | 32 (≈ 61 µM) | > 64 | 
5 | O=[N+]([O-])c1ccc2[nH]c(-c3ccc(Nc4nc(-c5ccccc5)nc5ccccc45)cc3)nc2c1 | > 64 | > 64 | > 64 | > 64 | 8 (≈ 17.4 µM) | > 64 | > 64 | > 64 | > 64 | selectivity ratio [23]: 12.5; CC50 at 72 h [24]: 100 µg/mL (≈ 218 µM)
6 | N#Cc1ccc(/C=C/c2nc3ccccc3c(=O)n2-c2ccc(C(=O)O)c(O)c2)cc1 |  |  |  |  | 64 (≈ 156 µM) |  |  | 0.03 (≈ 0.0733 µM) |  | 
7 | Clc1ccc(-c2nc(Nc3ccc(-c4nc5cc(Cl)ccc5[nH]4)cc3)c3ccccc3n2)cc1 |  |  | > 64 | > 64 |  |  | > 64 | > 64 | > 64 | 
8 | O=C(Nc1ccc2nc(-c3cnc4c(Cl)cccc4c3)[nH]c2c1)c1ccc(Nc2nc(-c3ccccc3)nc3ccccc23)cc1 | > 64 | > 64 | > 64 | > 64 | 16 (≈ 25.9 µM) | > 64 | > 64 | > 64 | > 64 | selectivity ratio [23]: > 6.25; CC50 at 72 h [24]: > 100 µg/mL
9 | NNC(=O)c1ccncc1 [ISONIAZID] |  |  |  |  | 0.03 (≈ 0.219 µM) |  |  |  |  | 
10 | C[C@H]1COc2c(N3CCN(C)CC3)c(F)cc3c(=O)c(C(=O)O)cn1c23.C[C@H]1COc2c(N3CCN(C)CC3)c(F)cc3c(=O)c(C(=O)O)cn1c23.O [LEVOFLOXACIN] | 1 | 0.03 | 64 | 0.125 |  | 0.03 |  | 0.015 | 0.5 | MIC [10]: 0.125 µg/mL; MIC [11]: 8 µg/mL; MIC [12]: 0.25 µg/mL; MIC [13]: 16 µg/mL; MIC [14]: 0.25 µg/mL; MIC [15]: 8 µg/mL; MIC [16]: 32 µg/mL; MIC [17]: 32 µg/mL; MIC [18]: 32 µg/mL; MIC [19]: > 64 µg/mL; MIC [20]: 32 µg/mL; MIC [21]: 0.125 µg/mL; MIC [22]: 16 µg/mL
11 | O=C(Nc1ccc2nc(-c3ccc4ccccc4c3)[nH]c2c1)c1ccc(Nc2nc(-c3ccccc3)nc3ccccc23)cc1 | > 64 | > 64 | > 64 | > 64 | 64 (≈ 110 µM) | > 64 | > 64 | > 64 | > 64 | 
